Experimental data taken from publication PMC3312795 (European Journal of Medicinal Chemistry, 2012).

Columns and labels:
SA11 rotavirus [1] = experiment: Rotavirus; assay type: cell-based, rotavirus SA11 (primate G3); conditions: SA11, MOI of 2, 12 hr post infection
In short: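 Confluent MA104 monolayers inoculated 1 hr, PBS-washed, then held in MEM with test compound (below 50 μM; below 20 μM for some) or 0.1% DMSO plus trypsin 1 μg/ml. At 12 hr, IFA: methanol fix (RT, 30 min), anti-VP6 mAb, FITC anti-mouse IgG. Western: lysates sonicated, 10% gel, anti-VP6 with β-actin loading control, chemiluminescent detection.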

Huh-7 cells = experiment: Lipid droplet development in Huh-7 cells; assay type: cell-based, human; conditions: various concentrations
In short: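 Spontaneous lipid droplet formation in confluent Huh-7 cells given various concentrations of test compound or 0.1% DMSO mock for 72 hr. Medium then replaced with NBD-cholesterol (1 μg/ml) medium for a further 12 hr. Cells fixed in 4% formaldehyde for 10 min, PBS-washed, and fluorescence viewed by microscopy. Untreated 1-day-old and 4-day-old cells served as references.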

SA11 rotavirus [2] = experiment: Pre-treatment of SA11 rotavirus with compound; assay type: cell-based, rotavirus SA11 (primate G3); conditions: pre-treatment with compound at 100 M (so in the source), 37 °C for 2 hrs
SA11 rotavirus [3] = experiment: Rotavirus; assay type: cell-based, rotavirus SA11 (primate G3); conditions: MA104, in Primates, 24 h, read-out: ED50, rotavirus (SA11) replication, MA104 cells, TCID50 titers at 24 hr post infection, average of at least 3 independent tests

| Structure (SMILES) | anti-rotaviral effects by Western blot analysis and IFA (SA11 rotavirus [1]) | suppression of increase in lipid droplets (Huh-7 cells) | effect of pre-treatment of SA11 rotavirus on viral titer (virucidal effect) (SA11 rotavirus [2]) | EC50 (SA11 rotavirus [3]) [µM] |
| --- | --- | --- | --- | --- |
| CCC/C=C/C/C=C/C=C/C=N/N1CCCS1(=O)=O [1ba, 2-[(2E,4E,7E)-Undeca-2,4,7-trienylideneamino]-1,1-dioxo-1-isothiazolidine] | confirmed | dose-dependent | – | – |
| CCC/C=C/C/C=C/C=C/CNc1ccc(C(=O)O)cc1 [1e, 4-((2E,4E,7E)-Undeca-2,4,7-trienylamino)benzoic acid] | confirmed | dose-dependent | did not affect the viral titer | – |
| C=C(C)[C@@H]1CC[C@]2(C(=O)O)CC[C@]3(C)[C@H](CC[C@@H]4[C@@]5(C)CC[C@H](O)C(C)(C)[C@@H]5CC[C@]43C)[C@@H]12 [Betulinic acid, betulinic acid] | – | – | – | 11.3 to 28.5 |
| C=C1C(=O)O[C@H](CCCCCCCC)[C@H]1C(=O)O [C75] | – | – | – | 11.3 to 28.5 |
| CCCCCCCCCCCCCCCCNc1ccc(C(=O)O)cc1 [PHB, hexadecylamino-p-amino benzoic acid] | – | – | – | 11.3 to 28.5 |
| CCC/C=C/C/C=C/C=C/C=N/NN=O [Triacsin C] | confirmed | dose-dependent | did not affect the viral titer | – |
